Laboratory results taken from ChEMBL document CHEMBL3352197, “Design, synthesis, in silico and in vitro studies of novel 4-methylthiazole-5-carboxylic acid derivatives as potent anti-cancer agents” (Bioorg Med Chem Lett, 2014).

What was measured:
MDA-MB-231 [1] = assay: Cytotoxicity against human MDA-MB-231 cells assessed as optical density after 24 hrs by MTT assay (Rvb =2.43 +/- 0.05 nm); type: functional
Method in brief: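 Exponentially growing MDA-MB-231 cells were resuspended in medium with 10% FBS, washed with PBS, and treated in fresh medium for 24 h. MTT (5 mg/mL stock in PBS) was then added for 4 h at 37 °C. Formazan was dissolved in DMSO and optical density read at 570 nm.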

MDA-MB-231 [2] = assay: Cytotoxicity against human MDA-MB-231 cells assessed as cell viability at 100 ug/ml after 24 to 48 hrs by trypan blue exclusion assay (reference value: 86.21 +/- 1.80%); type: functional; conditions: read-out: Activity
Method in brief: (§1)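 MDA-MB-231 cells (DMEM, 10% FBS, 2 mM glutamine, 37 °C, 5% CO2) seeded at 2 x 10^5/well and grown 24 h. Compound in fresh medium with 0.1% DMSO (solvent control) for 24–48 h at 37 °C. Floating plus trypsinized adherent cells mixed 1:1 with 0.4% trypan blue and counted by haemocytometer. % viable = (total − dead)/total × 100. Mean SE, n = 3.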

[3] = Lipophilicity, log P of the compound; type: physicochemical; conditions: octanol/water
MDA-MB-231 [4] = assay: Cytotoxicity against human MDA-MB-231 cells assessed as cell viability at 10 ug/ml after 24 to 48 hrs by trypan blue exclusion assay (reference value: 87.54 +/- 2.11%); type: functional; conditions: read-out: Activity; method in brief: as §1

Row | SMILES | OD (MDA-MB-231 [1]) | viability at 100 µg/mL (MDA-MB-231 [2]) [%] | logP [3] | viability at 10 µg/mL (MDA-MB-231 [4]) [%]
1 | Cc1nc(-c2ccc(OCC(C)C)c(C#N)c2)sc1C(=O)NCc1ccc(F)cc1 | 0.33 | 13.1 | 2.86 | 21.8
2 | Cc1nc(-c2ccc(OCC(C)C)c(C#N)c2)sc1C(=O)n1ccc(N)nc1=O | 0.79 | 29.2 | 1.59 | 40.9
3 | Cc1nc(-c2ccc(OCC(C)C)c(C#N)c2)sc1C(=O)NCc1ccccc1F | 1.27 | 43.2 | 2.9 | 58.3
4 | COC(=O)c1sc(-c2ccc(OCC(C)C)c(C#N)c2)nc1C | 2.27 | 67.6 | 1.63 | 76.7
5 | Cc1nc(-c2ccc(OCC(C)C)c(C#N)c2)sc1C(=O)NCc1ccccc1 | 1.89 | 63.5 | 2.2 | 73.6
6 | Cc1nc(-c2ccc(OCC(C)C)c(C#N)c2)sc1C(=O)OCC(C)C | 1.16 | 36.2 | 0 | 44.2
7 | Cc1ccc(-c2cc(C(F)(F)F)nn2-c2ccc(S(N)(=O)=O)cc2)cc1 [CELECOXIB] | 0.27 | 11.4 | – | 17.3
8 | Cc1nc(-c2ccc(OCC(C)C)c(C#N)c2)sc1C(=O)NCc1cccc(F)c1 | 1.44 | 54.3 | 2.86 | 64.3
9 | Cc1nc(-c2ccc(OCC(C)C)c(C#N)c2)sc1C(=O)O [FEBUXOSTAT] | 0.56 | 27.7 | 1.35 | 38.3
10 | Cc1nc(-c2ccc(OCC(C)C)c(C#N)c2)sc1C(=O)Nc1ccccc1 | 1.31 | 50.7 | 4.57 | 62.7
11 | Cc1nc(-c2ccc(OCC(C)C)c(C#N)c2)sc1C(=O)N1CCC(c2noc3cc(F)ccc23)CC1 | 1.65 | 56.3 | 2.7 | 64.6
12 | Cc1nc(-c2ccc(OCC(C)C)cc2)sc1C(=O)O | 1.73 | 59.3 | 3.08 | 71.2
13 | Cc1nc(-c2ccc(OCC(C)C)c(C#N)c2)sc1C(=O)n1cc(F)c(N)nc1=O | 2.11 | 66.4 | 0.94 | 74.6
